A1 apoptosis 2 = A1 inhibition read as caspase activation; MEF A1-2A-BIM cells, caspase-Glo luminescence, 3 h; percent of clofoctol response, DMSO zero; AID 2465; 24,000 tested, under 10 active; caspase activation, % (no concentration beside the values); in the data active means caspase activation above about 5.9%; inconclusive means no clear call, values can overlap the other calls; inactive means below about 2.2%
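Material: mouse embryonic fibroblasts co-expressing A1 and BIM (A1-2A-BIM), primed for A1 dependence / Quantity: 2500 cells/well / Buffer or medium: RPMI-1640 growth medium with 10% FBS / Doses: 50 nL compound per well, pinned / Schedule: 3 h compound exposure at 37 °C / Signal: Caspase-Glo luminescence (DEVD substrate) / Measure: Caspase-3/7 activation, seen as rise in luminescence signal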
INS-1E ATP HTS = preserves ATP levels in cytokine-treated INS-1E cells; protection from cytokine-induced ATP loss, % at 10 µM; actives 0.1% (n = 20,000); INS-1E cytokine-induced death, ATP luminescence, 48 h; normalised: neutral wells 0, positive control 100;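 active means mean replicate protection from cytokine-induced ATP loss at least 50% and at least 75% of replicates each reaching 50%; inconclusive means meets only one of the two criteria, mean or replicate share; inactive means fails both the mean and replicate share criteria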
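Assay system – rat INS-1E insulinoma cell line · Quantity – 8000 cells per well · Buffer or medium – RPMI without phenol red, 5% FBS · Schedule – 48 h co-treatment, 10 min post-lysis read · Technique – luminescent ATP assay (CellTiter-Glo)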
T cruzi HTS = intracellular Trypanosoma cruzi inhibition | actives 4.9% (n = 22,000) | intracellular Trypanosoma cruzi in host cells, plate reader | activity score (inhibition), % at 5.01 µM; in the data active means activity score above about 55%; inconclusive means no clear call, values can overlap the other calls;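 further: parasites and compound incubated about four days before reading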
A number is an active result; 0 = inactive; ? = inconclusive; - = not tested or not shown. The sample as a whole holds a higher share of hits than the screen did.

SMILES	A1 apoptosis 2	INS-1E ATP HTS	T cruzi HTS
C[C@@H]1CCCCO[C@@H](CN(C)C(=O)Nc2ccc(C(F)(F)F)cc2)[C@@H](C)CN([C@H](C)CO)C(=O)c2cc(NC(=O)NC3CCCCC3)ccc2O1	0	0	76
COc1ccc(S(=O)(=O)Nc2ccc3c(c2)C(=O)N([C@H](C)CO)C[C@H](C)[C@@H](CN(C)Cc2ccc(Cl)c(Cl)c2)OCCCC[C@H](C)O3)cc1	0	-	-
Cc1ccc(S(=O)(=O)Nc2cccc3c2O[C@@H](CN(C)S(=O)(=O)c2ccc(Cl)cc2)[C@@H](C)CN([C@H](C)CO)C3=O)cc1	-	0	58
C[C@@H]1CN([C@H](C)CO)C(=O)c2cc(NC(=O)Nc3ccccc3)ccc2O[C@@H]1CN(C)Cc1ccc(C(F)(F)F)cc1	-	-	0
C[C@@H]1CN([C@@H](C)CO)C(=O)c2cc(NC(=O)Nc3cccc4ccccc34)ccc2O[C@@H]1CN(C)Cc1ccc(Oc2ccccc2)cc1	0	0	56.5
O=C(N/N=C/c1cccc(B(O)O)c1)c1ccccc1O	0	0	0
C[C@H](CO)N1C[C@H](C)[C@H](CN(C)C(=O)Nc2ccc3c(c2)OCO3)Oc2ncc(C#Cc3ccc(F)cc3)cc2C1=O	0	0	0
COc1ccc(S(=O)(=O)N(C)C[C@H]2Oc3c(NC(=O)c4ccc(-c5nccs5)cc4)cccc3C(=O)N([C@H](C)CO)C[C@H]2C)cc1	-	0	0
C[C@@H]1CN([C@H](C)CO)C(=O)Cc2cc(NC(=O)Nc3ccc4c(c3)OCO4)ccc2O[C@@H]1CN(C)Cc1ccc(C(F)(F)F)cc1	-	0	76
COc1ccc(S(=O)(=O)N(C)C[C@@H]2Oc3c(NC(=O)c4ccc(-c5nccs5)cc4)cccc3C(=O)N([C@H](C)CO)C[C@@H]2C)cc1	0	0	73.7
COCCCNC(=O)[C@]1(CCS(=O)(=O)c2ccccc2)N=C(c2ccc(OCCCO)cc2)O[C@@H]1c1ccccc1	0	-	-
C[C@@H]1CN([C@@H](C)CO)C(=O)c2cccc(NC(=O)Nc3ccc4c(c3)OCO4)c2O[C@@H]1CN(C)C(=O)Nc1ccc(C(F)(F)F)cc1	0	0	0
C[C@@H]1CN([C@@H](C)CO)C(=O)c2cc(NC(=O)Nc3cccc4ccccc34)ccc2O[C@@H]1CN(C)Cc1ccc2c(c1)OCO2	-	0	55.6
COc1ccc(COCC23N=C4SCc5ccccc5CN4[C@H](c4ccccc4O2)[C@H]3CO[Si](C)(C)C(C)(C)C)cc1	0	-	-
O=C(CCCCCC(=O)N/N=C/c1ccccc1O)NO	0	-	-
C[C@@H]1CN([C@@H](C)CO)C(=O)c2cccc(NC(=O)Nc3ccc(F)cc3)c2O[C@@H]1CN(C)Cc1ccc(C(=O)Nc2ccccc2N)cc1	0	0	70
CC(/C=C/C(=O)NO)=C\c1ccccc1OC[C@@H]1[C@H]2C[C@H]3c4[nH]c5ccccc5c4CCN3C[C@@H]2CC[C@@H]1O	0	-	-
CCOc1cccc(/C=N/NC(=O)c2ccccc2O)c1OCC	0	0	0
O=C(N/N=C/c1ccc(-c2ccccc2)c(F)c1)c1ccccn1	0	0	0
C[C@@H]1CN([C@@H](C)CO)C(=O)c2cccc(NS(=O)(=O)c3ccc(Cl)cc3)c2O[C@@H]1CN(C)C(=O)Nc1ccc(C(F)(F)F)cc1	0	0	82.6
O=C(CCCCC(=O)NN=C1CCCCCCC1)NO	0	0	0
C[C@@H]1CN([C@@H](C)CO)C(=O)Cc2cc(NC(=O)Nc3cccc4ccccc34)ccc2O[C@@H]1CN(C)Cc1ccc2c(c1)OCO2	0	0	0
C[C@@H]1CN([C@@H](C)CO)C(=O)c2cccc(NS(=O)(=O)c3ccc(Cl)cc3)c2O[C@@H]1CN(C)Cc1ccc(C(=O)Nc2ccccc2N)cc1	-	0	0
C[C@H](CO)N1C[C@H](C)[C@@H](CN(C)Cc2ccc(C(=O)Nc3ccccc3N)cc2)Oc2c(NC(=O)c3cnccn3)cccc2C1=O	0	0	75.1
C[C@@H]1CN([C@@H](C)CO)C(=O)Cc2cc(NC(=O)Nc3cccc4ccccc34)ccc2O[C@@H]1CN(C)Cc1ccc(Oc2ccccc2)cc1	-	0	68
SMILES	A1 apoptosis 2	INS-1E ATP HTS	T cruzi HTS
C[C@@H]1CN([C@@H](C)CO)C(=O)c2cccc(NC(=O)c3nc4ccccc4s3)c2O[C@@H]1CN(C)C(=O)Nc1ccc2c(c1)OCO2	0	0	0
O=C(CCCCCC(=O)N/N=C/c1ccc(Br)s1)NO	0	-	-
C[C@H](CO)N1C[C@H](C)[C@H](CN(C)CC2CC2)Oc2ccc(NC(=O)Nc3cccc4ccccc34)cc2CC1=O	0	-	-
C[C@H](CO)N1C[C@H](C)[C@H](CN(C)Cc2ccc(C(=O)O)cc2)Oc2c(NC(=O)c3cnccn3)cccc2C1=O	0	0	0
O=C(CCCCCCC(=O)Nc1ccccc1O)N/N=C/c1ccc(O)cc1	0	0	0
C[C@H](CO)N1C[C@H](C)[C@H](CN(C)Cc2ccc(C(=O)Nc3ccccc3N)cc2)Oc2c(NC(=O)Nc3ccc4c(c3)OCO4)cccc2C1=O	0	0	0
O=C(NO)c1cccc(C(=O)N/N=C/c2c(O)cc(O)cc2O)c1	0	0	0
C[C@H]1CN([C@@H](C)CO)C(=O)c2cccc(NC(=O)c3nc4ccccc4s3)c2O[C@@H]1CN(C)S(=O)(=O)c1ccccc1	-	0	72.9
O=C(O)CCCCCCC(=O)N/N=C/c1ccccc1[N+](=O)[O-]	0	0	0
Cc1ccsc1/C=N\NC(=O)CCCCC(=O)NO	-	59	0
O=C(CCCCCCC(=O)N/N=C/c1ccc(Br)o1)NO	0	-	-
O=C(NO)c1cccc(C(=O)N/N=C/C2=CCCCC2)c1	0	0	0
O=C(CCCCCCC(=O)Nc1ccccc1O)N/N=C/c1nccs1	0	0	0
C[C@H](CO)N1C[C@H](C)[C@@H](CN(C)C(=O)Nc2ccc(C(F)(F)F)cc2)OCCCC[C@H](C)Oc2ccc(NS(=O)(=O)c3ccc(Cl)cc3)cc2C1=O	0	-	-
C=CCNC(=O)[C@H]1[C@@H]2C(=O)O[C@@H](c3ccccc3)[C@@H](c3ccccc3)N2[C@@H](c2ccc(OCCO)cc2)[C@]12C(=O)N(C(=O)OCCOC)c1ccc(C#CC3=CCCCC3)cc12	0	-	-
C[C@@H]1CN([C@H](C)CO)C(=O)c2cccc(NC(=O)c3nc4ccccc4s3)c2O[C@@H]1CN(C)Cc1ccc(Cl)c(Cl)c1	-	0	0
COC(=O)CCCCCCC(=O)N/N=C/c1cc(I)cc(I)c1O	0	0	88.0
COc1ccc(S(=O)(=O)N(C)C[C@@H]2Oc3c(NC(=O)Nc4cccc5ccccc45)cccc3C(=O)N([C@H](C)CO)C[C@@H]2C)cc1	0	0	0
C[C@@H]1CN([C@H](C)CO)C(=O)Cc2cc(NC(=O)Nc3cccc4ccccc34)ccc2O[C@H]1CN(C)Cc1ccc(Oc2ccccc2)cc1	-	0	57.2
Cn1cc(/C=N/NC(=O)c2cccc(C(=O)NO)c2)c2ccccc21	0	0	0
C[C@H](CO)N1C[C@H](C)[C@@H](CN(C)Cc2ccc(Oc3ccccc3)cc2)Oc2ccc(NC(=O)Nc3cccc4ccccc34)cc2CC1=O	0	-	-
Cc1ccsc1/C=N/NC(=O)CCCCCC(=O)O	0	0	0
O=C(NO)c1ccc(C(=O)N/N=C/c2ccc3ccccc3c2)cc1	-	0	0
C[C@@H]1CN([C@H](C)CO)C(=O)c2cccc(NC(=O)c3cnccn3)c2O[C@@H]1CN(C)S(=O)(=O)c1ccccc1	0	0	0
O=C(N/N=C/c1ccc2c(c1)CCO2)c1ccccc1O	0	0	0
O=C(NO)c1ccc(C(=O)N/N=C/c2cccc3ccccc23)cc1	-	0	0
C[C@H](CO)N1C[C@H](C)[C@H](CN(C)Cc2ccc(C(=O)Nc3ccccc3N)cc2)Oc2ccc(NS(=O)(=O)c3ccc(Cl)cc3)cc2CC1=O	-	0	60
C[C@@H]1CN([C@H](C)CO)C(=O)c2cccc(NC(=O)c3ccncc3)c2O[C@@H]1CN(C)Cc1ccc(-c2ccccc2)cc1	0	0	67
O=C(CCCCCCC(=O)Nc1ccccc1O)N/N=C/c1ccc(O)c2ccccc12	0	0	0
